Experimental data collected from several papers.
Each line is one published result; the experiments were not run side by side.
Target: Mitogen-activated protein kinase kinase kinase 13 (MAP3K13, Homo sapiens, UniProt O43283)
One construct used (O43283 1-966): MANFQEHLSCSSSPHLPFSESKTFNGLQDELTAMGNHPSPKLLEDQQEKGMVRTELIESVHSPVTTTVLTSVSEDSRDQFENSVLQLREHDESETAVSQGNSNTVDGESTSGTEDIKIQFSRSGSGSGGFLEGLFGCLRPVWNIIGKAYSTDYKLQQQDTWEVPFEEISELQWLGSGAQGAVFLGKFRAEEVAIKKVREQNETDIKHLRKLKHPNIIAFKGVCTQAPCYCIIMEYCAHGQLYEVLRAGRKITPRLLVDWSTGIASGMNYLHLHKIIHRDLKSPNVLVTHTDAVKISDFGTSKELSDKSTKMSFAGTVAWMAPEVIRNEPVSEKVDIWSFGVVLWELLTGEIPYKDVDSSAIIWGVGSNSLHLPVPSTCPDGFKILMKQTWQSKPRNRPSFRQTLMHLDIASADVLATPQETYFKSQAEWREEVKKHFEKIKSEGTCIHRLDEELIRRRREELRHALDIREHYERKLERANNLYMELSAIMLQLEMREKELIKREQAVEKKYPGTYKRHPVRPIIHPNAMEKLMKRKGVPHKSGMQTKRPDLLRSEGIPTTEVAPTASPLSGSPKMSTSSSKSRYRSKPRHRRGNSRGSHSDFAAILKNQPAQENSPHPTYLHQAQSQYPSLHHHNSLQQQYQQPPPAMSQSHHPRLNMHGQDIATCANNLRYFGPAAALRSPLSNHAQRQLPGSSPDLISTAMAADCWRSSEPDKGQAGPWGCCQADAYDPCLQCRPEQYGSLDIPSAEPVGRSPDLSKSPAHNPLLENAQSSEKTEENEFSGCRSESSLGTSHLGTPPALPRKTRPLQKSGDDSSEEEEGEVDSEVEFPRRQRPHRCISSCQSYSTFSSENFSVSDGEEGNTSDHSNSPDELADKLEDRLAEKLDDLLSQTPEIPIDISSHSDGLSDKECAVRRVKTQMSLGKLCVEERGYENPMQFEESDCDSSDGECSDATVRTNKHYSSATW

SMILES	effect on	method	concentration	remaining binding [%]
Cc1c(C(=O)O)cc(-c2ccc(C3CCNCC3)cc2)c2ccc(-c3ccc(C(F)(F)F)cc3)cc12	binding	competition with immobilised ligand	1 µM	100
C[C@@H]1CCN(c2nccc(-c3cnn4ncccc34)n2)C1	binding		1 µM	71
COc1cnc(Nc2cccc(S(N)(=O)=O)c2)nc1N1CCN(c2ccccc2)C(=O)C1	binding	competition with immobilised ligand	1 µM	100
O=C(c1ccc(Nc2ncc(Cl)c(-c3cc4ccccc4s3)n2)cc1)N1CCC(N2CCCC2)CC1	binding	competition with immobilised ligand	1 µM	46
Nc1ncc2c(n1)-c1c([nH]c3ccc(C#CC4CC4)cc13)CCCC2	binding	competition with immobilised ligand	1 µM	61
COc1ccnn2ncc(-c3ccnc(N(C)C)n3)c12	binding		1 µM	21
O=C(NCCCN1CCOCC1)c1ccc(Nc2ncc(Cl)c(-c3ccc(Cl)s3)n2)cc1	binding	competition with immobilised ligand	1 µM	92
O=C(O)[C@@H]1[C@@H](Cn2nnc3ccccc3c2=O)CC[C@H]1C(=O)c1ccc(OCCC2CCOCC2)cc1	cell-free assay	competition with immobilised ligand	1 µM	70
O=C(Nc1c[nH]nc1C(=O)NC1CCNCC1)c1cc(F)cc(F)c1	binding	competition with immobilised ligand	1 µM	100
CC(=O)C1=C(C)N(c2cccc(C(F)(F)F)c2)C(=O)N[C@@H]1c1ccc(C#N)nc1	cell-free assay	competition with immobilised ligand	1 µM	92.4
O=C(c1ccc(Nc2nccc(-c3cc4ccccc4s3)n2)cc1)N1CCC(N2CCCC2)CC1	binding	competition with immobilised ligand	1 µM	68
CN(c1nccc(-c2cnn3ncccc23)n1)C1CC1	binding		1 µM	18
FC(F)(F)Oc1cccc(-c2cnc3ccc(-c4ccncc4)nn23)c1	cell-free assay	competition with immobilised ligand	5 µM	83
COCCOc1nc(-c2ccc(Cl)nc2)nc2c1CN(C(=O)c1ncn3ccccc13)CC2	cell-free assay	competition with immobilised ligand	0.1 µM	87
F[C@@H]1CCN(c2nccc(-c3cnn4ncccc34)n2)C1	binding		1 µM	100
c1cncc(-c2cccc(Nc3nccc(NC4CCCCC4)n3)c2)c1	binding	competition with immobilised ligand	10 µM	83
CN(C)c1ncc(F)c(-c2cnn3ncccc23)n1	binding		1 µM	90
COc1cc(-c2cn(C3CCc4c(F)cccc4N(CC(F)(F)F)C3=O)nn2)ccc1-n1cnc(C)c1 (centres unmarked)	cell-free assay	competition with immobilised ligand	1 µM	75
Cc1cnn2ncc(-c3ccnc(N(C)C)n3)c2c1	binding		1 µM	70
COc1ccc2c(c1)O[C@H](c1ccc(OC)c(OC)c1)C[C@@H]2NC(=O)C1(c2ccc3c(c2)OC(F)(F)O3)CC1	cell-free assay	competition with immobilised ligand	1 µM	91
